ChEMBL document CHEMBL4041524, “Synthesis and Characterization of a Novel γ-Aminobutyric Acid Type A (GABAA) Receptor Ligand That Combines Outstanding Metabolic Stability, Pharmacokinetics, and Anxiolytic Efficacy” (J Med Chem, 2016)
Calls of active or inactive are those of the source. The calls are words filed in the database; no cut-off is given here.

Columns and labels:
[1] = Total plasma concentration in Sprague-Dawley rat at 10 mg/kg, po measured after 60 mins by LC-MS/MS analysis; assay type: ADME, organism-based
Method in brief: (§1)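 Sprague-Dawley rats (n = 3 per time point) were given 10 mg/kg p.o. Total plasma concentrations were taken at 15, 30, 60 and 120 min. Brain levels of the dosed ligand and of the carboxylic acid metabolite were taken at 60 or 120 min.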

[2] = target: GABA-A receptor; alpha-2/beta-3/gamma-2 (Homo sapiens) (UniProt P18507+P28472+P47869); experiment: Modulation of recombinant GABA alpha2beta3gamma2 receptor (unknown origin) expressed in Xenopus laevis oocytes assessed as change in GABA-induced EC(3 to 6) current at 100 nM by two-electrode voltage clamp assay; assay type: cell-based
Method in brief: (§2)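 Xenopus laevis oocytes expressing α1, α2, α3 or α5 β3γ2 GABAARs were recorded by two-electrode voltage clamp. Modulation of the GABA EC3-6 current (taken as 100%) was tested at 100 nM, 1 μM and 10 μM in the same cells. Values are mean ± SEM, n = 3–4.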

[3] = Total plasma concentration in Sprague-Dawley rat at 10 mg/kg, ip measured after 4 hrs; assay type: ADME, organism-based
Method in brief: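 Rats were given 10 mg/kg i.p. (n = 3), and total plasma and brain concentrations were measured at 4 h. Unbound concentrations were calculated as Fu × total concentration, and Kp,uu = Cu,brain/Cu,plasma.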

[4] = target: T1, GABA-A receptor; alpha-1/beta-3/gamma-2 (Homo sapiens, UniProt P14867+P18507+P28472); experiment: Modulation of recombinant human GABA alpha1beta3gamma2 receptor expressed in HEK293 cells assessed as change in GABA-induced current at -80 mV holding potential preincubated for 3 mins followed by co-administration of GABA by electrophysiology method; assay type: cell-based
T1 sequence (P14867 whole entry): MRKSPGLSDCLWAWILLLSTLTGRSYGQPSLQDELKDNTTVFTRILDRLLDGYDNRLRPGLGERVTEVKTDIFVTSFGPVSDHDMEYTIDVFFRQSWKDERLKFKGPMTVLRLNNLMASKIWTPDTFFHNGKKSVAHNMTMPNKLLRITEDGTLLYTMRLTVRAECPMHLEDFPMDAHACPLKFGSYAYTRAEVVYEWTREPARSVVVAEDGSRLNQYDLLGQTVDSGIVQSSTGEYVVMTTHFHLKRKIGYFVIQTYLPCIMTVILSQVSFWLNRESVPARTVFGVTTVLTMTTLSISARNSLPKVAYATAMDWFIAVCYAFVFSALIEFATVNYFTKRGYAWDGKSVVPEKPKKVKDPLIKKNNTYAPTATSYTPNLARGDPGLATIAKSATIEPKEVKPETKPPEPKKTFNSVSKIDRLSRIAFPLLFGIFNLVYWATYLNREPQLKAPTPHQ
T1 sequence (P18507 whole entry): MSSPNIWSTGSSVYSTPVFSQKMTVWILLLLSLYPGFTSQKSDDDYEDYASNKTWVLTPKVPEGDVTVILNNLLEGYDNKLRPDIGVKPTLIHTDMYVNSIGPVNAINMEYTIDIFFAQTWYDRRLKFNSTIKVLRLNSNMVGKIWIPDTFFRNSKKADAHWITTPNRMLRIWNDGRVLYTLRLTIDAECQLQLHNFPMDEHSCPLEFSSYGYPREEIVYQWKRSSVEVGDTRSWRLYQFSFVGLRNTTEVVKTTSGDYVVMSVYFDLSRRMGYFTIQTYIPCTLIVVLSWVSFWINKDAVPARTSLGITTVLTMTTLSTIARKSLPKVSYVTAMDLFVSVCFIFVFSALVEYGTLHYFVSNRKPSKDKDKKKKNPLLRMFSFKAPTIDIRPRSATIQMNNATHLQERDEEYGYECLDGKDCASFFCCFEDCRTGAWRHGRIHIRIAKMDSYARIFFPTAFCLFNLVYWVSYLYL
T1 sequence (P28472 whole entry): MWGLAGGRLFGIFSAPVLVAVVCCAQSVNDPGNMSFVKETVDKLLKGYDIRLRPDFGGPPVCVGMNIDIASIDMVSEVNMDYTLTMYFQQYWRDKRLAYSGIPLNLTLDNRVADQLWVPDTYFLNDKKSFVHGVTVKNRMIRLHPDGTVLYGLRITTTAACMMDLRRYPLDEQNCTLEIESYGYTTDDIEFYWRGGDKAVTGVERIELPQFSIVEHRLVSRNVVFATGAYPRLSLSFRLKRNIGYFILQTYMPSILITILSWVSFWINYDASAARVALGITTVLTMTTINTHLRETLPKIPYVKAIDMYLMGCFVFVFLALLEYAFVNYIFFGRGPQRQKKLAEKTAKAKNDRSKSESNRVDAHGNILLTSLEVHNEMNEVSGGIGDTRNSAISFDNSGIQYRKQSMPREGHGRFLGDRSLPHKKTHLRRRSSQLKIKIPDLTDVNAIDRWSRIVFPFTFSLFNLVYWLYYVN

[5] = target: GABA-A receptor; alpha-5/beta-3/gamma-2 (Homo sapiens) (UniProt P18507+P28472+P31644); experiment: Modulation of recombinant GABA alpha5beta3gamma2 receptor (unknown origin) expressed in Xenopus laevis oocytes assessed as change in GABA-induced EC(3 to 6) current at 10 uM by two-electrode voltage clamp assay; assay type: cell-based; method in brief: as §2
Rattus norvegicus [6] = experiment: Anxiolytic like activity in water-deprived Sprague-Dawley rat assessed as increase in water drinking time during punished period at 20 mg/kg, po administered 30 mins prior to testing by Vogel conflict test relative to control; assay type: functional
Method in brief: (§3)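 Water-deprived male Sprague-Dawley rats (n = 6–8) drank during unpunished and punished periods, with licking suppressed by mild shock in punished periods. Compounds were given 30 min before testing. Analysis was ANOVA with Dunnett's test.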

[7] = target: GABA-A receptor; alpha-3/beta-3/gamma-2 (Homo sapiens) (UniProt P18507+P28472+P34903); experiment: Modulation of recombinant GABA alpha3beta3gamma2 receptor (unknown origin) expressed in Xenopus laevis oocytes assessed as change in GABA-induced EC(3 to 6) current at 100 nM by two-electrode voltage clamp assay; assay type: cell-based; method in brief: as §2
Rattus norvegicus [8] = experiment: Anxiolytic like activity in water-deprived Sprague-Dawley rat assessed as increase in water drinking time during punished period at 3 mg/kg, po administered 30 mins prior to testing by Vogel conflict test relative to control; assay type: functional, organism-based; method in brief: as §3
Plasma = experiment: Unbound plasma concentration in Sprague-Dawley rat at 10 mg/kg, ip measured after 4 hrs; assay type: ADME, organism-based; settings: in vivo
Method in brief: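 Male Sprague-Dawley rats (n = 3) received 10 mg/kg i.p., and total plasma concentration was measured at 4 h. Fraction unbound in plasma was determined in vitro by equilibrium dialysis with rat plasma protein. Unbound concentration was calculated as fraction unbound × total concentration.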

Liver = experiment: Metabolic stability in rat liver microsomes assessed as compound remaining at 4 uM measured after 30 mins in presence of NADPH by LC-MS/MS analysis; assay type: ADME, microsome; settings: 0.5 h
Method in brief: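 Human, mouse or rat liver microsomes were incubated with compound at 4 μM final for 30 min at 37 °C (n = 1). Percent of parent remaining was quantified by LC-MS/MS.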

[9] = Drug uptake in Sprague-Dawley rat brain at 10 mg/kg, po measured after 60 mins by LC-MS/MS analysis; assay type: ADME, organism-based; settings: read-out: Drug uptake; method in brief: as §1

C#Cc1ccc2c(c1)C(c1ccccn1)=NCc1c(-c3cnco3)ncn1-2
concentration at 1 h [1]: 3.91 µM
Activity [2]: 100%
concentration at 4 h [3]: 2.13 µM
EC50 [4]: 489 nM
Activity [5]: 246%
Activity (Rattus norvegicus [6]): 330%
Activity [7]: 109%
Activity (Rattus norvegicus [8]): inactive
Cp(f) (Plasma): 0.552 µM
Stability (Liver): 90%
concentration at 1 h [9]: 3.64 µM
